How the values were obtained:
γ-secretase [1] = experiment: GM1-bound Aβ in TBS-Tx extracts of 3 mo J20 tg mice after Compound E; assay type: in vivo, mouse
In short: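 3-month J20 transgenic mice were injected with test compound or vehicle, and brains were harvested 2.5 h or 5 h later. Brains were Dounce-homogenized in ice-cold TBS (20 mM Tris-HCl, 150 mM NaCl, pH 7.4) with protease inhibitors and spun 175,000 g for 30 min at 4 °C. The pellet was re-extracted the same way in TBS-1% Triton-X. Both extracts underwent R1282 IP, then WB: 3D6+6E10+266+2G3+21F12 for Aβ, CTβ for GM1. N=4 vehicle mice; mean ± SEM; 2-way ANOVA with Bonferroni post-test.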

γ-secretase [2] = settings: ref Hong et al., 2011; cited from earlier work

C[C@H](NC(=O)Cc1cc(F)cc(F)c1)C(=O)N[C@H]1N=C(c2ccccc2)c2ccccc2N(C)C1=O [Compound E]
Levels of GM1-bound Aβ in TBS-Tx (γ-secretase [1]; 3 mo J20 tg mice, brains harvested 2.5 h or 5 h after injection, N=3 and 4 mice): decreased | Effect on total GM1 levels in the brain (γ-secretase [1]; data not shown): no effect | t1/2 of decline in brain ISF Aβ (γ-secretase [2]): ~ 2 h
